Compound activity deposited in PubChem by several laboratories.
This is a sample that favours compounds with a hit; in the whole collection about 1.9% have one here.
SR-BI HDL uptake = inhibitors of SR-BI mediated HDL lipid uptake, primary screen, ldlA[mSR-BI] cells, fluorescence, single point; Scavenger receptor class B member 1 (Mus musculus), Q61009; ldlA[mSR-BI] CHO cells, DiI-HDL uptake fluorescence, 3 h; inhibition, % at 12.5 µM; 320,000 compounds, 0.96% hits; AID 488896, 2010;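 active = mean replicate inhibition of at least 70% and a set share of replicates each scoring 70 or more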;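 also: 0% = median of neutral control wells and 100% = median of positive control wells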
Target sequence (Q61009 whole entry, looked up): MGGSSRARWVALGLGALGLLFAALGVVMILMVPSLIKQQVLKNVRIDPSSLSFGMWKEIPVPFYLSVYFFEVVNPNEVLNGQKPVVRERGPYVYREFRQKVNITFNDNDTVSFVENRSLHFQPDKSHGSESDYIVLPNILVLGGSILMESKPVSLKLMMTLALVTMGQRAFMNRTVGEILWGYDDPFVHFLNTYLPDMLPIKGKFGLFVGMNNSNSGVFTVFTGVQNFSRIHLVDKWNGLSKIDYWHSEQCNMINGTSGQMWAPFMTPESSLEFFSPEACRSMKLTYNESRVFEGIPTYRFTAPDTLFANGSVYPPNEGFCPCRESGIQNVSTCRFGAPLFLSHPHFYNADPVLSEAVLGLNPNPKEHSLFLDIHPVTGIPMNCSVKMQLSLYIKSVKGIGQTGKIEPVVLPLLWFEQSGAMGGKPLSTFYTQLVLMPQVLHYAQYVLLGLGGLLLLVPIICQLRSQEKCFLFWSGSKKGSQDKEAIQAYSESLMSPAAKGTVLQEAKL
Neddyl block = inhibitors of cullin neddylation, primary screen, biochemical, TR-FRET, uHTS, NAE and Ubc12. AID 651699, 2012. inhibition, % at 25 µM. 360,000 compounds, 0.58% hits; in the data active = inhibition above about 36%
SR-BI uptake up = activators of SR-BI mediated DiI-HDL uptake, primary screen, ldlA[mSR-BI] CHO cells, DiI fluorescence. 3 h; 100 = double the neutral-control signal. activation, % at 12.5 µM. 320,000 compounds, 0.096% hits. AID 504775, 2011;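 active = mean replicate activation of at least 60% and every replicate at or above 60%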;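 also: 0% = median plate neutral-control signal and 100% = twice that signal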
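material = CHO ldlA[mSR-BI] cells | medium = Ham's F12 with 0.5% BSA, HEPES 25 mM, pH 7.4 | reagent = fluorescent DiI-HDL, 10 µg/mL final | compound dosing = single-point compound dose | incubation = 3 h, 37 °C | measured by = bottom-read fluorescence, 550/595 nm | measure = HDL uptake via cellular fluorescence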
UBC13 polyUb = UBC13 polyubiquitin chain formation inhibitors, primary screen, biochemical, TR-FRET, uHTS; 330,000 compounds, 0.47% hits; Ubiquitin-conjugating enzyme E2 N (Homo sapiens), P61088; inhibition, % at 20 µM; in the data active = inhibition above about 45%, passing the limit was not always enough
Neddyl inh conf = blockade of NEDD8 conjugation to cullin – biochemical, TR-FRET, single concentration, confirmation; AID 652217, 2013; shares compounds with Neddyl block; TR-FRET cullin neddylation biochemical assay; 1,800 compounds, 13% hits; calls only at 25 µM; in the data active = inhibition above about 40%;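 also: neddylation substrate is the cullin 1 ring ligase complex with SKP2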
* = called active by the depositor; i = inactive; . = no result shown; + = active, no number.

SMILES	SR-BI HDL uptake	Neddyl block	SR-BI uptake up	UBC13 polyUb	Neddyl inh conf
O=C(NC1CCCC1)c1cc2nc(-c3ccco3)cc(C(F)(F)F)n2n1	-23.2	55.4*	23.2	6.0	i
Cc1ccccc1CC(=O)Nc1ccc2c(C)cc(=O)oc2c1	27.3	44.3*	-27.3	5.5	i
COc1ccc(-c2cc(C(=O)NC3CCCC3)c3ccccc3n2)cc1OC	19.6	39.7*	-19.6	13.8	i
C/C(=N\OCC(=O)N/N=C/c1ccc(C)cc1O)c1cccs1	-4.4	40.5*	4.4	-13.1	.
CC1(C)C2CCC1(CS(=O)(=O)NCc1ccc(C(F)(F)F)cc1)C(=O)C2 (stereo not given)	30.8	4.8	-30.8	6.6	.
COc1ccc(-c2sc3ccc(N4CCOCC4)cc3c2C#Cc2ccsc2)cc1	90.1*	.	-90.1	4.3	.
COc1cccc(/C=C2/NC(=O)N(CC(=O)Nc3ccc(C)cc3)C2=O)c1OCc1cccc(C(=O)O)c1	-15.4	49.9*	15.4	0.3	.
Cc1cc(C)n(-c2ccc(NC(=O)C3CCCCN3C(=O)c3ccoc3)cc2)n1 (stereo not given)	12.6	-7.9	-12.6	-3.8	.
N#Cc1ccccc1OCC(=O)N1N=C(c2cccs2)CC1c1ccco1 (stereo not given)	12.1	50.8*	-12.1	0.1	i
CCN(C(=O)CSc1nnc(-c2ccccc2)n1C)C1CCS(=O)(=O)C1 (stereo not given)	-40.9	-3.6	40.9	-3.1	.
CN(/N=C/c1cccnc1)c1cnc2ccccc2n1	22.0	45.1*	-22.0	-4.9	i
Brc1ccc(CNc2ccc3ncccc3c2)cc1	20.8	47.9*	-20.8	-8.6	.
Cc1cc(=O)oc2cc(NC(=O)CN3C(=O)NC(C)(c4ccccc4)C3=O)ccc12 (stereo not given)	-10.8	57.6*	10.8	-1.7	+
CCOC(=O)C1=C(C)NC(C)=C(C(=O)OCC)C1/C=C/c1ccccc1OC	23.2	.	-23.2	17.5	.
C#CCOc1ccc(CNC[C@H]2O[C@@H](n3ccc(=O)[nH]c3=O)[C@H](O)[C@@H]2O)cc1	.	0.2	.	.	.
COc1ccccc1-c1ccc2nnc(SC)n2n1	-1.4	43.4*	1.4	17.8	i
COc1ccc(OC)c(CN2CCN(C(=O)c3cccc(S(=O)(=O)Nc4ccc(C)cc4)c3)CC2)c1	39.6	1.5	-39.6	-0.6	.
COc1ccccc1C(=O)Nc1cccc(NC(=O)c2ccccc2OC)n1	31.9	-253.1	-31.9	15.8	.
O=C(O)c1cc(N2CCCCC2)nc2ccccc12	.	41.5*	.	.	+
Cc1ccc(S(=O)(=O)N2CCN(C(=O)NCc3ccc(C(=O)O)cc3)CC2)cc1	-15.4	2.8	15.4	-2.6	.
CCOC(=O)c1ccc(NC(=O)c2nc[nH]c2C(=O)N[C@@H](CC(C)C)C(=O)OC(C)(C)C)cc1	32.8	10.3	-32.8	-5.7	.
c1ccc2c(c1)c1c(c3ccccc32)CN2CCCC2C1 (stereo not given)	12.2	42.9*	-12.2	.	i
COC(=O)C1CCN(Cc2cn(-c3ccccc3)nc2-c2ccc3c(c2)OCO3)CC1	6.8	40.1*	-6.8	6.1	i
Cc1ccc(/C=N/Nc2cc(C)nc(N3CCOCC3)n2)cc1	-0.1	-0.3	0.1	-13.8	.
CC1(c2nnnn2-c2ccc3c(c2)OCCO3)CCC(=O)N1Cc1cccnc1 (stereo not given)	.	6.5	.	.	.
SMILES	SR-BI HDL uptake	Neddyl block	SR-BI uptake up	UBC13 polyUb	Neddyl inh conf
COc1ccc(C(=O)N2CCN(c3ccc(NC(=O)c4ccco4)cc3)CC2)cc1	9.4	-0.3	-9.4	-12.0	.
COC(=O)C[C@H](NC(=O)Cn1cnc2c(NCc3ccccc3)ncnc21)C(=O)OC	-23.6	0.4	23.6	.	.
N#Cc1nc(-c2ccco2)oc1NCCN1CCOCC1	-3.5	38.6*	3.5	3.6	i
NS(=O)(=O)c1cccc(Nc2nc3ccccc3nc2NS(=O)(=O)c2ccc(Cl)cc2)c1	-0.9	38.6*	0.9	-16.0	+
Cc1nc2oc3ccccc3c(=O)c2cc1C(=O)O	-15.8	-19.1	15.8	3.8	.
CC(C)Cc1csc(NC(=O)c2ccc(Cl)cc2)c1C(=O)O	.	44.8*	.	-19.3	i
